By IC90 is commonly meant the concentration at which the effect reaches the 90% level.

Series [1] concerns the target Protease (Human immunodeficiency virus 1) (UniProt Q9YQ12). The experiment in a line: Inhibition of HIV1 recombinant protease expressed in Escherichia coli BL21 (DE3) cells by SDS-PAGE.
For another series, the target named is T1, Cathepsin D (Bos taurus) (UniProt P80209).
T1 sequence (whole entry): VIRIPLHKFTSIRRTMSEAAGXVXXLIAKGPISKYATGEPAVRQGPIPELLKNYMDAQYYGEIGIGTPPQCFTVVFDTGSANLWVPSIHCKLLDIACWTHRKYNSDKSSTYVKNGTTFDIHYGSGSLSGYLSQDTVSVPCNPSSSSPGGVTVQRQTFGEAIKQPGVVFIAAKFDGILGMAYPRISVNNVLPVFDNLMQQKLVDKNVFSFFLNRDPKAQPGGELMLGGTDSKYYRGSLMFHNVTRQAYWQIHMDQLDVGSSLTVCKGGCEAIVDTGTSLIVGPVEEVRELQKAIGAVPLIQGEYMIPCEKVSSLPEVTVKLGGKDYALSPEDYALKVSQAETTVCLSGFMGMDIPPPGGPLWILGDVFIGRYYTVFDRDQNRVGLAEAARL
Put plainly: Inhibition of bovine spleen cathepsin D up to 10 ug/ml. The method in brief: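 Cathepsin D purified from bovine spleen, 40 nM final. Compound (DMSO stock diluted in 0.1 M Na acetate pH 3.5) preincubated with enzyme 10 min. 2% hemoglobin substrate added, 10 min at 37°. Stopped with 0.33 M trichloroacetic acid. Soluble products treated with NaOH and Folin-Ciocalteu reagent; absorbance read at 750 nm. Tested up to 10 μg/ml.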

Another series is filed under the species Sus scrofa. Put plainly: Inhibition of pig pepsin up to 10 ug/ml. The method in brief: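 Porcine pepsin, 40 nM final. Compound stock diluted in 0.01 M HCl and preincubated with enzyme 10 min at room temperature. 2% hemoglobin substrate (pH 1.8) added, 10 min at 37°. Stopped with 0.33 M TCA; activity by modified Anson hemoglobin method. Tested up to 10 μg/ml.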

For series [2], the system named is Human immunodeficiency virus 1. Put plainly: Antiviral activity against HIV1 replication infected in human MT2 cells assessed as reduction in plaque formation after 3 days by MTT assay. It counts as functional. The settings on record: Human immunodeficiency virus 1, MT2, 72 h. The method in brief: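 MT-2 cells pretreated 30 min at room temperature with compound (DMSO stock diluted in RPMI), infected with HIV-1 (3b or rf) 1 h at 36°, washed, then grown 3 days in compound-containing RPMI. Progeny titre measured by plaque assay on poly-L-lysine-coated MT-2 monolayers under agarose overlays, stained with MTT. Activity expressed as percent reduction in titre versus untreated virus; IC90 reported.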
Background: Tetrazolium assays rely on reduction of a dye to a coloured formazan, in cell work by metabolically active cells.

In another series the test system is H9. Put plainly: Cytotoxicity against human H9 cells after 3 or 5 days by XTT assay. Format: cell-based. The settings on record: h9, 120 h. A digest of the protocol: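 Cells seeded at 1×10^5 per well with graded compound concentrations and grown at 36° for 3 or 5 days depending on cell type. XTT (1 mg/ml, with 0.025 mM phenazine methosulfate) added, 1 h at 36°, OD450 read. TC90 is the concentration giving 90% reduction in viable cells.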

Converted amounts (≈) assume the structure as drawn. The source made the active and inactive calls. The rule behind the calls is not given here.

Sequence of Protease (Human immunodeficiency virus 1) (Q9YQ12 as listed by the source): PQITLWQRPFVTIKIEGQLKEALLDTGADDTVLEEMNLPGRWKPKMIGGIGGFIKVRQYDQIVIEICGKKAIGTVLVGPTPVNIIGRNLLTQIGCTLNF

`COc1c(C(C)C)cc2c(c1OC)[C@@]13CCCC(C)(C)[C@@H]1C[C@@H]2OC3=O`: the IC90 in series [1] was above 10 µg/mL. The result on Cathepsin D (Bos taurus) and in the series listed under Sus scrofa was inactive.
Turning to `CC(C)c1cc2c(c(O)c1O)[C@@]13CCCC(C)(C)[C@@H]1[C@H](OC3=O)[C@H]2O`, the IC90 in series [1] is 0.6 µg/mL. In addition, the outcome on Cathepsin D (Bos taurus) and in the series listed under Sus scrofa was inactive.
As to `CO[C@H]1c2cc(C(C)C)c(O)c(O)c2[C@@]23CCCC(C)(C)[C@@H]2[C@@H]1OC3=O`, in series [1], the IC90 was 1.5 µg/mL. Further, the outcome on Cathepsin D (Bos taurus) and in the series listed under Sus scrofa was inactive.
`CC(C)c1cc2c(c(O)c1O)[C@@]1(C(=O)O)CCCC(C)(C)[C@@H]1CC2` [CARNOSIC ACID]: the IC90 is 0.08 µg/mL in series [1] and 0.32 µg/mL (≈ 0.963 µM) in series [2]. In addition, the result on Cathepsin D (Bos taurus) and in the series listed under Sus scrofa was inactive. In the series with H9, this compound gave a TC90 of 0.36 µg/mL (≈ 1.08 µM).
As for `CCO[C@H]1c2cc(C(C)C)c(O)c(O)c2[C@@]23CCCC(C)(C)[C@@H]2[C@@H]1OC3=O`, the IC90 in series [1] worked out at 1.7 µg/mL. The outcome at Cathepsin D (Bos taurus) and in the series filed under Sus scrofa was inactive.
With `CC(C)c1cc2c(c(O)c1O)[C@@]13CCCC(C)(C)[C@@H]1C[C@@H]2OC3=O`, in series [1], the IC90 is above 10 µg/mL. Moreover, the result at Cathepsin D (Bos taurus) and in the series listed under Sus scrofa was inactive.
